Among the data in PubChem BioAssay AID2247 (Johns Hopkins Ion Channel Center, 2010) are B-score values, retold here.

The whole screen tested about 300,000 compounds, of which about 1,200 (0.4%) were called active.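 The calls were made as follows: active = B-score over 3 SD under the library average, no early fluorescence shift, positive overall ratio signal; inactive = the rest.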 Shown is part of a subset that was picked to be rich in actives.

Sequence of Short transient receptor potential channel 4 (Mus musculus) (Q9QUQ5 whole entry, looked up): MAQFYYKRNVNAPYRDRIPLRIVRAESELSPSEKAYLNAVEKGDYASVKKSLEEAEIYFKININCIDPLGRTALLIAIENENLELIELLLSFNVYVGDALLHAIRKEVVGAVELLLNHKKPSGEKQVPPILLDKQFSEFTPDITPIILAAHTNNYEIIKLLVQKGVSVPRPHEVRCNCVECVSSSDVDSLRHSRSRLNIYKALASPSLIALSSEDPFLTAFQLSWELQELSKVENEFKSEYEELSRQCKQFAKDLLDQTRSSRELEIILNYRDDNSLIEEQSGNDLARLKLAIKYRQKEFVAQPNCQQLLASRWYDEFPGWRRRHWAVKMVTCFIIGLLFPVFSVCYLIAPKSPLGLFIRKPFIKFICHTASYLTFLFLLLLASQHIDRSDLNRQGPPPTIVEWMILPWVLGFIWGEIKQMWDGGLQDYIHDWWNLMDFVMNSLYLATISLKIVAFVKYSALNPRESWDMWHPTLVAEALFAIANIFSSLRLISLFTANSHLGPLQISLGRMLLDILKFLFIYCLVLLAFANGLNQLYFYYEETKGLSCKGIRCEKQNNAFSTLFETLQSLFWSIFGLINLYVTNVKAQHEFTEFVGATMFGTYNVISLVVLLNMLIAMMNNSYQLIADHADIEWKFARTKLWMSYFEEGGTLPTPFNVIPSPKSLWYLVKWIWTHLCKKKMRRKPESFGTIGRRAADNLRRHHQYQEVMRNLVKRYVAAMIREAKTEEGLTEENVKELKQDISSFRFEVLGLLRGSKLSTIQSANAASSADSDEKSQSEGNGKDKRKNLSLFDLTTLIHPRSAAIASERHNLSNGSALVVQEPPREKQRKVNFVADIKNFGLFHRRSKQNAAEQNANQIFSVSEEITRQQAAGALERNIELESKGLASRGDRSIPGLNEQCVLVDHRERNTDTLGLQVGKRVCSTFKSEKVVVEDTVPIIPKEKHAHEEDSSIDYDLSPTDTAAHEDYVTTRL

This assay concerns the target Short transient receptor potential channel 4 (Mus musculus) (UniProt Q9QUQ5). The assay can be described thus: blockers of DAMGO-evoked TRPC4 calcium flux – Fluo4 calcium, HEK293 TRPC4beta/mu-opioid cells, primary screen (AID 2247). The note with it: at 10 µM; stronger effect = lower value. In outline:
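Material: HEK293 cells with stable TRPC4beta plus mu-opioid receptor expression; probe or stimulus: DAMGO in two steps, submaximal then maximal; technique: Fluo4 calcium fluorescence by kinetic imaging, 5 s 1 Hz baseline; measure: integrated fluorescence ratio relative to baseline, converted to per-well B score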
(A change in cytosolic calcium serves as a functional read-out for many receptors and channels.)
For the compound `Cc1ccc(-c2nn(-c3cccc(F)c3)cc2CNCCc2ccncc2)o1`, the B-score result is “inactive”. Then `CN(CC(=O)N1CCN(c2ccccc2)CC1)S(=O)(=O)c1cccs1`, with “inactive”. Then `NS(=O)(=O)c1ccc(NC(=S)Nc2ccc(Br)c(Cl)c2)cc1`, with “inactive”; and `CCCCCCCCCCOC(=O)Cn1c(COc2ccc(C)cc2)[n+](C)c2ccccc21`, with “inactive”. Take `CSCCNCc1cn(-c2ccc(F)cc2F)nc1-c1ccccc1C`: the B-score was -7 (active). Then `N#Cc1c(-c2ccccc2)nc(SCc2cccc(C(F)(F)F)c2)[nH]c1=O`, with “inactive”; and `O=C(c1cc(C(=O)N2CCN(c3ccc(F)cc3)CC2)cc([N+](=O)[O-])c1)N1CCN(c2ccc(F)cc2)CC1`, with “inactive”; and `N#Cc1c(-c2ccccc2)nc(SCc2ccc([N+](=O)[O-])cc2)[nH]c1=O`, with “inactive”. Then `CC1CCCN(CCOCCOc2ccccc2-c2ccccc2)C1` (stereo unspecified), with -7 (active); and `Cc1ccc(O)c(CNc2nc3ccccc3n2C)c1`, with “inactive”.

Take `CC1(C)OC(=O)C(=CSc2ccc(C(C)(C)C)cc2)C(=O)O1`: the B-score result is “inactive”. Then `COc1ccc(CNC(=O)[C@@H]2CC=C[C@@H]3CCN(C4CC4)C(=O)[C@@H]32)cc1`, with “inactive”; and `Cc1cccc(Cn2c(SCCO)nc3c2c(=O)n(C)c(=O)n3C)c1`, with “inactive”; and `Cc1cccc(C2C3=C(CCCC3=O)N=C3c4ccccc4C(=O)C32)c1` (stereo unspecified), with “inactive”.

`COc1ccc(-n2cc(CNC3CCOCC3)c(-c3cccc(F)c3)n2)cc1`: the B-score entry was “inactive”. Then `N#Cc1c(NC(=O)C2CC(Cl)=CCC2C(=O)O)sc2c1CCCCC2` (stereo unspecified), with -6 (active). Then `CCn1cc(CN2CCC(n3nccc3NC(=O)CCCc3ccccc3)CC2)c(C)n1`, with “inactive”; and `O=C(Nc1nnc(C2=COCCO2)o1)c1ccc([N+](=O)[O-])s1`, with “inactive”; and `CCN(CC)C(=O)Cn1cc(S(=O)(=O)CC(=O)NCc2ccc3c(c2)OCO3)c2ccccc21`, with “inactive”. As for `CCOc1ccc(C(=O)Nc2ccc(CN3CCOCC3)cc2)cc1Cl`, the B-score result is “inactive”.

As for `Cn1c(C(=O)N2CCCC(C(=O)NCc3ccccc3)C2)cc2sccc21` (stereo unspecified), the B-score entry is “inactive”. Turning to `COc1ncnc2sc3c(c12)CCCC3`, the B-score is -6 (active).

`C=C(C)COc1ccc(-c2n[nH]c(C)c2-c2ccccc2)c(O)c1`: the B-score entry was “inactive”. Then `CN1OC(COC(=O)c2ccc(Cl)cc2)CC1c1ccccc1` (stereo unspecified), with “inactive”; and `O=S(=O)(/C=C/c1ccccc1)N1CCNCC1`, with “inactive”. With `Cc1ccc(-c2csc(NCCc3nc4cc(Cl)c(Cl)cc4n3CCOCCO)n2)cc1`, the B-score result is “inactive”. Then `CCCCCCCCCCOC(=O)Cn1c(COc2cccc(OC)c2)[n+](C)c2ccccc21`, with -6 (active); and `O=C(COC(=O)c1ccc([N+](=O)[O-])cc1Cl)NC(=O)c1ccccc1`, with “inactive”. Then `O=C(c1cc2cc(F)ccc2[nH]1)N1CCN(c2ccc(F)cc2)CC1`, with “inactive”; and `Cc1cc(C)n2nc(C(=O)OCC(=O)N(CCC#N)c3ccc(F)cc3)nc2n1`, with “inactive”.

In the case of `Cc1noc(C)c1COc1ccccc1C(=O)N(C)CC(=O)Nc1cccc(F)c1`, the B-score result was “inactive”.

In the case of `Cn1ncc(Br)c1C(=O)NC1CCCC1`, the B-score entry is “inactive”. In the case of `CCCSc1nc2c(c(=O)n(C)c(=O)n2C)n1Cc1ccc(C)cc1`, the B-score result is “inactive”. Then `CCc1nc(SCC(=O)Nc2ccccc2OC)n[nH]1`, with “inactive”. Then `COc1ccc(NC(=O)NC2CC3CCCC(C2)N3Cc2ccccc2)cc1` (stereo unspecified), with “inactive”; and `O=C(CSc1nc2ccccc2c(=O)n1CCCO)N1CCc2ccccc21`, with -7 (active); and `O=C(O)c1ccccc1C(=O)NC1=NN(c2ccccc2)CC1`, with “inactive”. Consider `CC(C)c1ccc(S(=O)(=O)N2CCN(C(=O)CN3C(=O)NC(C)(c4ccccc4)C3=O)CC2)cc1` (stereo unspecified), for which the B-score entry was “inactive”. Then `COc1ccc(CCN2C(=O)C3CC=C(C)CC3C2=O)cc1OC` (stereo unspecified), with “inactive”; and `COc1ccc(CCN(C)CCN2C(=O)c3ccccc3C2=O)cc1OC`, with -8 (active); and `C[N+](C)(C)CCOP(=O)([O-])OC[C@H](O)CO`, with “inactive”.
